Assay results: ChEMBL document CHEMBL1142626, “Insecticidal and mutagenic evaluation of two annonaceous acetogenins” (J Nat Prod, 2000)

Columns and labels:
Myzus persicae [1] = experiment: Insecticidal activity against Myzus persicae assessed as offspring production at 50 ug/cm2 observed daily for 4 days; type: functional, organism-based
How it was run: (§1)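 No-choice test: 20 boxes, each with five same-age apterous adult M. persicae (100 insects). Nymphs produced in the first 48 h were separated from adults and kept in similarly treated boxes. Both were observed daily for 4 days for mortality. Analysed by contingency tables and LSD test.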

Myzus persicae [2] = experiment: Antifeedant effect against Myzus persicae assessed as inhibition index at 100 ug/cm2 relative to control; type: functional; parameters: scale not given: the % may be the effect or the level left
How it was run: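 Choice settling test on apterous adult M. persicae: 20 boxes of 10 aphids per treatment. Settling inhibition %SI = [1 − (%aphids on treated/%aphids on control surface)] × 100.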

Spodoptera littoralis [3] = experiment: Antifeedant effect against Spodoptera littoralis L6 larvae assessed as relative consumption rate at 10 ug, po after 72 hrs; type: functional
How it was run: (§2)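 Preweighed, newly emerged S. littoralis L6 larvae (20 per experiment) were orally cannulated with 10 µg in 2 µL DMSO; controls got solvent alone. Relative consumption and growth rates were calculated at 72 h on a dry-weight basis. Log-transformed weights were analysed by ANOVA with LSD tests.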

Spodoptera littoralis [4] = experiment: Antifeedant effect against Spodoptera littoralis L6 larvae assessed as relative growth rate at 10 ug, po after 72 hrs; type: functional; how it was run: as §2
[5] = system: Leptinotarsa decemlineata; experiment: Insecticidal activity against Leptinotarsa decemlineata assessed as mortality at 5 ug by hemolymph injection after 72 hrs; type: functional
How it was run: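 Adult L. decemlineata (20 beetles) were injected with 5 µg in DMSO through the metepimeron suture of the thorax. Beetles were kept on potato leaves. Symptoms and mortality were recorded up to 3 days, analysed by contingency tables and Abbott-corrected.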

[6] = system: Leptinotarsa decemlineata; experiment: Antifeedant effect against Leptinotarsa decemlineata assessed as feeding reduction at 10 ug/cm2; type: functional, organism-based
How it was run: (§3)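 Choice test on leaf disks using adult L. decemlineata or newly emerged fifth-instar S. littoralis larvae. Five to 10 plates per treatment, three insects each. Uneaten leaf-disk area was measured by scanner. %FR = [1 − (treatment/control consumption)] × 100 per arena. Where FR exceeded 50%, EC50 was taken from linear regression of %FR on log dose.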

Spodoptera littoralis [7] = experiment: Antifeedant effect against Spodoptera littoralis assessed as feeding reduction at 100 ug/cm2 relative to control; type: functional; parameters: scale not given: the % may be the effect or the level left; how it was run: as §3
Myzus persicae [8] = experiment: Insecticidal activity against Myzus persicae assessed as offspring production at 100 ug/cm2 observed daily for 4 days; type: functional, organism-based; how it was run: as §1
Myzus persicae [9] = experiment: Insecticidal activity against Myzus persicae assessed as increase in mortality at 100 ug/cm2 observed daily for 4 days; type: functional, organism-based; how it was run: as §1

With `C=C(C)[C@H]1Cc2c(ccc3c2O[C@@H]2COc4cc(OC)c(OC)cc4[C@@H]2C3=O)O1` [ROTENONE] the Activity (Myzus persicae [1]) was “Toxic”, the Activity (Myzus persicae [2]) was <40% and the Activity (Spodoptera littoralis [3]) was 20.88 mg. For the same molecule, the Activity (Spodoptera littoralis [4]) was 3.47 mg, the Activity [5] was 100% and the Activity [6] was “Toxic”. The Activity (Spodoptera littoralis [7]) was >40%, the Activity (Myzus persicae [8]) was “Toxic” and the Activity (Myzus persicae [9]) was “Non-toxic”.
